Most compounds without a hit are left out; they make up all but 3% or so of the library.
RAM inhibit: inhibitors of the yeast RAM network, primary screen, dse1pr::URA3 reporter, 5-FOA selection | S. cerevisiae dse1pr::URA3 reporter, 5-FOA growth OD615, 2 d; analog-sensitive cbk1-as2 kinase mutant strain | inhibition, % at 50 µM | 190,000 compounds, 1.8% hits;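 active = inhibition above a set limit, 3 SD over mean compound inhibition, cut at about 8.4% in these data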;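 also: 0% = DMSO-only wells with no growth and 100% = 10 µM 1-NA-PP1 full growth; inhibition rescues growth on 5-FOA so higher OD means more RAM inhibition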
Yeast lifespan up: compounds extending yeast replicative lifespan, primary screen, S. cerevisiae, OD615; S. cerevisiae growth with nicotinamide; deaD strain in restrictive glucose medium; inhibition of the nicotinamide effect, % at 10 µM; 130,000 compounds, 0.68% hits; AID 775, 2007;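 active = inhibition above a set limit, placed 3 SD over the median of all compounds, cut at about 26% in these data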;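 also: 0% = nicotinamide-treated wells and 100% = cells grown without nicotinamide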
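Assay system: engineered S. cerevisiae DeaD replicative-lifespan strain, galactose-grown log-phase cells; Buffer or medium: CSMM-D glucose medium, restrictive; Probe or stimulus: nicotinamide 1.5 mM; Compound: single dose 10 µM compound, 0.25% DMSO; Schedule: 4 h preincubation then 48 h treatment at 30 °C; Technique: OD615 measurement.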
BB579 growth dn: growth inhibitors of yeast BB579 in restrictive medium, primary screen, yeast lifespan-shortening project, S. cerevisiae; OD615, 48 h; inhibition, % at 10 µM; 140,000 compounds, 0.51% hits; AID 804, 2007;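 active = inhibition above a set limit, 3 SD over the mean compound inhibition, cut at about 44% in these data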
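Assay system: S. cerevisiae DeaD strain BB579 yeast. Medium: CSMM-D restrictive synthetic medium containing dextrose (glucose). Times: 4 h cell preincubation, 48 h compound exposure, 30 °C humidified. Signal: OD615 turbidity measurement. Benchmarks: positive control amphotericin B 10 µg/mL.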
Insulin prom up: insulin promoter activators in MIN6 cells, imaging, high-content screening, mouse beta cells; MIN6 insulin promoter-GFP reporter; hits give high values; z-score at 5 µM; 190,000 compounds, 0.3% hits; AID 1625, 2009;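 active = z-score above 3 at 5 µM with at least 500 cells counted in the well; inconclusive = wells under 500 cells, flagged as cytotoxic or low count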
INS promoter inh: inhibitors of insulin promoter-driven GFP, primary screen, imaging, TRM-6 cells, eGFP reporter, cell count | 130,000 compounds, 0.9% hits | inhibition, % at 2 µM | reporter expression induced with tamoxifen | AID 1273, 2008;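 active = inhibition above the mean plus 3 SD, with well images judged a real hit on visual review, cut at about 60% in these data, passing the limit was not always enough; inconclusive = inhibition over the cutoff but images rejected on review; inactive = inhibition not above the cutoff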
An asterisk follows results filed as active; ? = inconclusive; · = no result given.

SMILES	RAM inhibit	Yeast lifespan up	BB579 growth dn	Insulin prom up	INS promoter inh
COc1ccc(CN2C(=O)c3ccccc3C2=O)cc1C(=O)Nc1ccc(C)cc1C	6.3	7.2	-39.1	·	·
Cc1ccc(-c2nc(CN(C)Cc3cccc4cnccc34)c(C)o2)s1	0.7	·	·	1.2	·
O=C1c2cc([N+](=O)[O-])cc3cc([N+](=O)[O-])cc(c23)C(=O)N1c1ccccn1	0.7	31.6*	-16.1	-0.34	-119.3
Nc1ccc(-c2nc3ccc(C(=O)O)cc3s2)cc1	9.1*	-2.6	-12.5	0.31	33.3
COc1ccc(C2C=C(c3ccc(Br)s3)Nc3ncnn32)cc1OC (stereo not given)	8.4*	-9.2	-43.4	-0.39	·
COc1ccc(-c2nnc(COc3ccc4ccccc4c3)o2)cc1OC	9.7*	-6.8	-17.5	0.09	21.4
COc1ccc(NC(C)=O)cc1C	-0.1	·	·	-0.29	71.4*
CCOC(=O)CN1CC23C=CC(O2)C(C(=O)Nc2ccc(OC)cc2OC)C3C1=O (stereo not given)	2.7	-6.2	6.1	·	·
CS(=O)(=O)c1nsc2nc(=O)c(/C=C3\C=Nc4ccccc43)c(N)n12	9.9*	·	·	0.22	7.1
O=C(NCCCN1CCCCC1)C1(S(=O)(=O)c2ccc(Cl)cc2)CC1	-0.7	7.4	-15.4	·	·
Cc1ccc(NC(=O)COC(=O)CN2C(=O)NC(C)(C)C2=O)cc1S(=O)(=O)N1CCOCC1	-0.8	·	·	0.18	78.6*
O=C(NNC(=S)Nc1ccc(Cl)cc1Cl)C1CC1	1.3	6.9	-24.6	-0.05	16.7
Cc1cccc(/C=N\Nc2cn[nH]c(=O)c2Cl)c1	9.8*	-22.9	-47.9	-0.83	20.4
COc1ccc(CNC(N)=O)cc1	1.9	·	-21.9	·	-368.8
CSc1nnc(Cc2sc(-c3ccccc3)nc2-c2ccccc2)o1	4.0	-5.7	-36.4	2.16	54.8
CNc1nc2cccnc2s1	·	·	·	-0.29	·
CN(CC(=O)Nc1ccc(F)cc1)CC(=O)Nc1ccc(F)c(F)c1F	-0.1	·	·	-0.23	50.0
CCc1sc(N(C(=O)Cc2ccccc2)c2ccc(F)cc2)nc1-c1ccccc1	9.1*	-27.3	-48.9	-0.51	-2.9
Cn1c(=O)c2c(ncn2CC(=O)N2CCN(C(=O)c3ccco3)CC2)n(C)c1=O	2.2	·	·	0.07	·
COc1ccc(CNC(=O)C2CC(c3cccc(OC)c3)=NO2)cc1 (stereo not given)	-0.5	-21.1	-19.7	1.08	72.7*
O=C(OCc1ccc([N+](=O)[O-])cc1)C1CC(=O)N(c2ccccc2)C1 (stereo not given)	0.8	-10.4	-32.6	0.1	78.6*
O=C(Oc1ccc(=O)n(-c2ccccc2)n1)c1ccc(Cl)cc1	-1.7	50.6*	-34.4	·	5.4
O=C(O)C1C(c2ccccc2)C(C(=O)OCCCO)C1c1ccccc1 (stereo not given)	2.6	6.0	-37.4	1.24	21.4
Cc1ccsc1/C=N/NC(=O)c1ccc(-n2cccc2)cc1	4.6	·	·	0.79	·
COc1ccccc1CNC(=O)CN1C(=O)CSc2ccc(S(=O)(=O)N3CCCC3)cc21	-0.1	·	·	-1.37	·
SMILES	RAM inhibit	Yeast lifespan up	BB579 growth dn	Insulin prom up	INS promoter inh
Cc1ccc(C(=O)Nc2ccccc2C(=O)NCc2ccccc2)cc1	8.6*	-5.2	-9.6	-0.36	·
COc1ccc(CNC(=O)COC(=O)c2n[nH]c3ccccc23)cc1	10.4*	-16.6	-27.8	0.06	0.0
CCOc1cc(/C=C2\CCCC(C(=O)C(F)(F)F)=C2O)ccc1O	9.1*	-2.4	-48.0	1.14	-42.9
Cn1cccc1C(=O)OCC(=O)Nc1ccc2c(c1)OCO2	-0.5	·	·	-0.55	·
COc1ccccc1OCCCn1c(C)c(C#N)c2ccccc21	10.7*	-14.4	-31.2	-1.27	-28.6
CCOC(=O)c1sc(N2N=C(C)/C(=C\c3ccc(OCC(=O)OC)cc3)C2=O)nc1C	0.8	3.2	-47.9	-0.27	22.6
CC1=C(C(=O)OCc2ccccc2)C(c2cccc([N+](=O)[O-])c2)NC(=O)N1CCCCCC(=O)O (stereo not given)	11.0*	10.2	-53.7	0.28	-66.7
O=C1c2ccccc2C(=O)N1OCc1cccc(Cl)c1	3.4	-13.7	-41.6	-0.94	10.3
O=C1CCC(C(=O)Nc2cccc(Oc3ccccc3)c2)=NN1	1.8	·	·	-0.33	-9.1
CC(=O)Nc1cccc(-c2nnc3c4ccccc4c(C)nn23)c1	0.4	·	·	0.14	-40.0
C/C(=N\Nc1ccc2nncn2n1)c1ccccn1	·	·	·	-2.75	·
O=C(Nn1c(-c2ccc(Br)cc2)nc2ccccc2c1=O)c1cccnc1	0.4	·	·	-0.37	77.8*
CCN1C(=O)CSc2ccc(C(=O)NCc3ccccc3OC)cc21	1.0	-30.9	-12.8	3.1*	-3.3
N#Cc1c(-c2ccccc2)c(-c2ccccc2)nn(CC(=O)NNC(=O)Nc2ccccc2)c1=O	4.0	62.4*	-10.1	-0.52	·
CCOC(=O)C1C(=O)C=C(/C=C/c2ccc(N(C)C)cc2)CC1c1ccccc1 (stereo not given)	2.7	3.8	-2.8	9.81*	·
CCc1ccc2nc(N3C(=O)C(O)=C(C(=O)c4ccco4)C3c3cccs3)sc2c1 (stereo not given)	3.9	44.7*	-65.2	0.32	25.0
Cc1[nH]n(-c2ccccc2)c(=O)c1N=Nc1ccccc1O	9.9*	·	·	-1.42	·
O=C(O)CCN1C(=O)c2ccc(Oc3ccc4c(c3)C(=O)N(CCC(=O)O)C4=O)cc2C1=O	10.4*	-5.6	-47.8	0.55	-8.1
CC(C)N1C(=S)N(Cc2ccco2)C(=O)C1CC(=O)Nc1ccccc1 (stereo not given)	3.4	·	·	0.24	-25.0
O=S(=O)(Nc1nc2ccccc2nc1NCc1ccco1)c1ccc(F)cc1	·	·	·	-0.04	·
COc1ccc(C2C(C(=O)Nc3ccc(OC)c(OC)c3)c3ccccc3C(=O)N2C)cc1 (stereo not given)	0.8	·	·	-0.42	·
O=C(CN1CCN(S(=O)(=O)c2ccc(Br)cc2)CC1)N/N=C/c1ccncc1	·	·	·	-0.35	·
COc1ccc(CN2C(=O)CCC2(C)C(=O)NC2CCCC2)c(OC)c1 (stereo not given)	0.3	2.0	1.1	-0.15	70.0*
CC(=O)c1ccc(-n2c(=O)[nH]c(=O)c3c(N)c(C(=O)c4ccc(Cl)cc4)sc32)cc1	·	·	·	-0.18	·
CCCCCC(=O)Nc1ccc(N2CCN(CC)CC2)c(Cl)c1	0.0	-10.2	-23.2	-0.04	·
SMILES	RAM inhibit	Yeast lifespan up	BB579 growth dn	Insulin prom up	INS promoter inh
O=C1c2ccccc2C(=O)N1OCc1ccccc1	1.0	71.7*	-7.0	1.26	31.2
CCCN1C(=O)c2ccc(C(=O)NC3CCCCC3)cc2C1=O	3.8	-9.6	-55.3	-0.05	1.4
O=C(Nc1ccc(Cl)cc1)ON=C1CCCC1	-0.8	-9.5	99.1*	1.75	-51.7
CC(/C=C1\SC(=S)N(CC(=O)N2CCN(c3ccccc3)CC2)C1=O)=C\c1ccccc1	9.8*	4.6	-39.2	0.27	-17.2
CCc1nnc(NC(=O)CSc2nnc(Cc3ccccc3)n2-c2ccccc2)s1	1.9	-3.9	-31.4	0.46	81.8*
c1csc(C(c2nnnn2C2CCCC2)N2CCOCC2)c1 (stereo not given)	0.1	-14.2	1.6	-0.03	15.2
